{
  "source": "paper PMC4633329",
  "about": "(Chemistry and physics of lipids, 2015)",
  "molecules": {"B1": {"name": "Mb: myoglobin; solutions prepared from lyophilized horse heart protein (protein, UniProt P68082 2-154, looked up)", "Myoglobin": "GLSDGEWQQVLNVWGKVEADIAGHGQEVLIRLFTGHPETLEKFDKFKHLKTEAEMKASEDLKKHGTVVLTALGGILKKKGHHEAELKPLAQSHATKHKIPIKYLEFISDAIIHVLHSKHPGDFGADAQGAMTKALELFRNDIAAKYKELGFQG"}},
  "key": {"[1]": {"settings": "in the cell, cited from earlier work"}, "[2]": {"test": "pK of OA by NMR pH titration", "format": "physicochemical", "settings": "0.8 mM OA, 35 °C, 1H NMR, referenced to peak position at pH 12.14"}, "[3]": {"test": "OA solubility from NMR visible EFG", "format": "physicochemical"}, "[4]": {"settings": "cited from earlier work"}, "[5]": {"target": "Mb (Equus caballus, UniProt P68082)", "sequence (P68082 whole entry)": "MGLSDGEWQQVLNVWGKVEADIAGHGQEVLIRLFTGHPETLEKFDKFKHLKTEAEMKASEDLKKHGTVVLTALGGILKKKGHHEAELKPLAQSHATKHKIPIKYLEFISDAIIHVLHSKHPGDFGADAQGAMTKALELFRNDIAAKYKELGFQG", "test": "Optical spectra", "design": "species or system horse"}, "[6]": {"target": "MbCN (Equus caballus, UniProt P68082)", "sequence (P68082 whole entry)": "as above", "test": "1H NMR titration of MbCN with OA", "format": "binding, horse", "procedure,_shortened": "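Horse metMb converted to MbCN with 5-fold excess KCN in 30mM Tris, 1mM EDTA, pH 7.4. OA stock (10 or 100mM, pH 8.5, 65°C) added to 0.2-0.8 mM MbCN at 35°C (OA:Mb up to 60:1). 1H NMR at 600 MHz, 35°C, Watergate, 10% D2O, TSP reference. Heme methyl intensity loss fitted to a specific plus non-specific 2-site model by Marquardt-Levenberg regression.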"}, "[7]": {"target": "FABP", "settings": "read-out: Dissociation Constant KFABP; flux model input; ref [15]; [45]; cited from earlier work"}, "[8]": {"system": "deoxy Mb", "settings": "ref [47]; [48]; cited from earlier work"}, "[9]": {"target": "MbCN", "settings": "read-out: MbCN-PA Kd; ref [47]; [48]; cited from earlier work"}, "[10]": {"target": "MbCO", "settings": "read-out: MbCO-PA Kd; ref [47]; [48]; cited from earlier work"}, "[11]": {"system": "Mb", "settings": "25:1 ratio of SDS to Mb; ref [50]; cited from earlier work"}},
  "note": "Several values for one entry are separate records, joined by “and”; a condition that tells them apart may be missing. Equal entries are not always repeated. Where two headings read alike, the source gives them in different places.",
  "data": [
    {"molecule": "CCCCCCCC/C=C\\CCCCCCCC(=O)O", "note": "[OA, oleic acid]", "values": [
      {"measurement": "Diffusion Constant, Fatty acid (DOA)", "setting": "[1]; highest reported value, ref [52]", "result": "4.6 × 10^−6 cm^2s^−1"},
      {"measurement": "pK from peak B", "setting": "[2]", "result": 8.22},
      {"measurement": "pK from peak D", "setting": "[2]", "result": 8.07},
      {"measurement": "Solubility", "setting": "[3]; 0.8mM MbCN in Tris, pH 7.4 35°C, 0.0904g/100g total OA added", "result": "7.03×10^−2 g/100g"},
      {"measurement": "Solubility", "setting": "[3]; 10.8mM MbCN in phosphate, pH 7.4 35°C, 0.0904g/100g total OA added", "result": "6.59×10^−2 g/100g"},
      {"measurement": "Solubility", "setting": "[3]; 30 mM Tris buffer, 35 °C, pH 7.4, aqueous buffer, kinetic from dmso stock", "result": 1430, "unit": "µM"},
      {"measurement": "Solubility", "setting": "[3]; 30 mM Tris buffer, 35 °C, pH 12, aqueous buffer, kinetic from dmso stock", "result": 2990, "unit": "µM"},
      {"measurement": "Solubility", "setting": "[3]; 30 mM Tris buffer, pH 7.4 35°C, 0.0904g/100g total OA added", "result": "4.04×10^−2 g/100g"},
      {"measurement": "Solubility", "setting": "[3]; 30 mM Tris buffer, pH 12 35°C, 0.0904g/100g total OA added", "result": "8.45×10^−2 g/100g"},
      {"measurement": "Solubility", "setting": "[3]; 100 mM phosphate buffer, 35 °C, pH 7.4, aqueous buffer, kinetic from dmso stock", "result": 1260, "unit": "µM"},
      {"measurement": "Solubility", "setting": "[3]; 100 mM phosphate buffer, pH 7.4 35°C, 0.0904g/100g total OA added", "result": "3.56×10^−2 g/100g"},
      {"measurement": "Solubility", "setting": "[4]; 66 mM phosphate buffer, pH 7.4 at 37°C, ref [53], listed as Oleate", "result": "1.00×10^−6 M and 2.83×10^−5 g/100g"},
      {"measurement": "Solubility", "setting": "[4]; 0.2 M HEPES, pH 7.4 at 37°C, ref [46], listed as Oleate", "result": "6.00×10^−6 M and 1.70×10^−4 g/100g"},
      {"measurement": "Solubility", "setting": "[4]; 95% of ethanol at 20°C, ref [22]", "result": "∞"},
      {"measurement": "Solubility", "setting": "[4]; Acetone at 20°C, ref [22]", "result": "∞"},
      {"measurement": "Solubility", "setting": "[4]; Benzene at 20°C, ref [22]", "result": "∞"},
      {"measurement": "hemichrome formation in optical spectra", "setting": "[5]; OA:Mb of 5:1 to 50:1", "result": "do not detect any signs of hemichrome formation"},
      {"measurement": "reduction in Soret band intensity", "setting": "[5]; OA:Mb of 50:1", "result": 5, "unit": "%"},
      {"measurement": "Soret band position", "setting": "[5]; OA:Mb of 50:1, shifts from 422", "result": 420, "unit": "nm"},
      {"measurement": "perturbation of Mb Soret band at 422 nm", "setting": "[5]; OA:Mb ratio up to 5:1", "result": "no significant perturbation"},
      {"measurement": "reduction in Soret band intensity", "setting": "[5]; OA:Mb ratios 20:1 to 50:1", "result": "< 5", "unit": "%"},
      {"measurement": "Soret band position", "setting": "[5]; OA:Mb ratios 20:1 to 50:1, 422 nm without OA", "result": 420, "unit": "nm"},
      {"measurement": "metMb signal in optical spectra", "setting": "[5]; OA:Mb up to 50:1", "result": "no detectable metMb signal"},
      {"measurement": "Kd", "setting": "[6]; Dissociation Constant KMb2 (non-specific binding), 2-site model, high OA:Mb", "result": 37000, "unit": "µM"},
      {"measurement": "Kd", "setting": "[6]; apparent Kd (Kd1, KMb1), specific OA binding to MbCN, heme 8-CH3 signal loss, OA:Mb < 2:1, pH 7.4, 35 °C", "result": 45, "unit": "µM"},
      {"measurement": "Kd", "setting": "[7]", "result": 0.014, "unit": "µM"}
    ]},
    {"molecule": "CCCCCCCCCCCCCCCC(=O)O", "note": "[PA, palmitate]", "values": [
      {"measurement": "PA interaction with deoxy Mb", "setting": "[8]", "result": "does not interact specifically or non-specifically"},
      {"measurement": "Kd", "setting": "[9]", "result": 43, "unit": "µM"},
      {"measurement": "Kd", "setting": "[10]", "result": "39 to 48", "unit": "µM"}
    ]},
    {"molecule": "CCCCCCCCCCCCOS(=O)(=O)[O-].[Na+]", "note": "[SDS, sodium dodecyl sulfate]", "values": [
      {"measurement": "loss of Soret band signal intensity", "setting": "[11]", "result": 25, "unit": "%"}
    ]},
    {"molecule": "B1", "values": [
      {"measurement": "Diffusion Constant, Myoglobin (DMb)", "setting": "[1]; ref [34]", "result": "7.85 × 10^−7 cm^2s^−1"}
    ]}
  ]
}
